In ChEMBL document CHEMBL1671655, “Anidulafungin is fungicidal and exerts a variety of postantifungal effects against Candida albicans, C. glabrata, C. parapsilosis, and C. krusei isolates” (2009):
In brackets after ≈: the same amount, converted by molar mass. Activity calls are given as the source filed them. No cut-off for these calls is given here. Starred links: 1 amine or outer side, 2 acyl side, 3 side chain; linkers in the order of their positions; H or OH if unused. Positions of bridges follow the written chain, without caps; N, C: chain ends. Non-standard residues stand in square brackets, D forms with d. Residues, ends and D or L forms follow the SMILES beside them. *: point of attachment. pTerphenylCO(4''-OnC5H11) = CCCCCOc1ccc(-c2ccc(-c3ccc(C(=O)*)cc3)cc2)cc1; Orn(4R-OH,5R-OH) = O=C([C@H](C[C@@H](O)[C@@H](O)N[*:3])N[*:1])[*:2]; hTyr(3S-OH,4S-OH) = N[C@H](C(=O)O)[C@H](O)[C@@H](O)c1ccc(O)cc1; Pro(3S-OH,4S-Me) = C[C@H]1CN[C@H](C(=O)O)[C@H]1O; Hyp = O=C(O)[C@@H]1C[C@@H](O)CN1

Experiments:
[1] = test system: Candida parapsilosis; assay: Fungicidal activity against Candida parapsilosis isolate 1 assessed as log reduction in bacterial count at 16 times MIC after 48 hrs by time-kill analysis; assay type: functional; settings: Lodderomyces parapsilosis, isolate 1, 48 h
How it was run: (§1)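 Isolates subcultured twice on SDA, suspended to 0.5 McFarland, giving ~1 x 10^5 to 5 x 10^5 CFU/ml in MOPS-buffered RPMI 1640 (pH 7.0) with or without drug at multiples of MIC (MIC by CLSI M27-A3). Tubes shaken at 35°C with continuous drug. Sampled at 0–48 h, diluted 10-fold and plated on SDA; CFU counted after 48 h at 35°C. Run twice per isolate; means.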

[2] = test system: Candida albicans; assay: Increase in susceptibility to SDS in Candida albicans ATCC 90028 assessed as cell wall damage at MIC after 1 hr relative to control; assay type: functional, organism-based
How it was run: (§2)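 Cells recovered 8 h after a 1-h drug exposure were grown in YPD with 1% glucose to exponential phase and adjusted to OD599 0.1. Undiluted culture and 10-fold serial dilutions were spotted onto YPD plates containing SDS (0.01 to 0.04%), then incubated 72 h at 30°C. Growth compared with unexposed control cells; triplicate.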

[3] = test system: Candida albicans; assay: Antifungal activity against Candida albicans isolate 2 by CLSI M27-A3 broth microdilution method; assay type: functional
How it was run: (§3)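 CLSI M27-A3 broth microdilution in RPMI 1640 buffered to pH 7.0 with MOPS. Starting inoculum 0.5 x 10^3 to 2.5 x 10^3 cells/ml, incubated at 35°C. MIC read as the lowest concentration giving >50% growth reduction versus control. Each isolate tested on at least three occasions.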

[4] = test system: Pichia kudriavzevii; assay: Antifungal activity against Candida krusei isolate ATCC 6258 assessed as time period for bacterial growth inhibition at 4 times MIC after 1 hr drug exposure; assay type: functional
How it was run: (§4)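 Inoculum of about 1 x 10^5 to 5 x 10^5 CFU/ml in MOPS-buffered RPMI (pH 7.0), shaken at 35°C and exposed to drug for 1 h. Cells then washed and centrifuged three times and resuspended in drug-free warm RPMI. Samples plated on SDA at 0, 2, 4, 8, 12, 24 and 48 h, with CFU counted after 48 h at 35°C. Run twice per isolate; values are means.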

[5] = test system: Candida parapsilosis; assay: Fungicidal activity against Candida parapsilosis isolate 1 assessed as log reduction in bacterial count at MIC after 48 hrs by time-kill analysis; assay type: functional; settings: Lodderomyces parapsilosis, isolate 1, 48 h
How it was run: (§5)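 Isolates subcultured twice on SDA, then suspended to 0.5 McFarland and diluted into RPMI 1640 (MOPS, pH 7.0) with or without anidulafungin, giving about 1 x 10^5 to 5 x 10^5 CFU/ml. Tubes were shaken at 35°C. Samples were taken at 0, 2, 4, 8, 12, 24 and 48 h, serially diluted 10-fold, plated on SDA, and CFU counted after 48 h at 35°C. Each isolate was run twice; mean values.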

[6] = test system: Candida parapsilosis; assay: Fungicidal activity against Candida parapsilosis isolate S assessed as log reduction in bacterial count at 16 times MIC after 48 hrs by time-kill analysis; assay type: functional; settings: Lodderomyces parapsilosis; how it was run: as §5
[7] = test system: Candida albicans; assay: Fungicidal activity against Candida albicans isolate 1 assessed as log reduction in bacterial count at 16 times MIC after drug exposure for 1 hr followed by washout measured after 48 hrs in the absence of drug by PAFE study; assay type: functional
How it was run: (§6)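 Starting inoculum ~1 x 10^5 to 5 x 10^5 CFU/ml in MOPS-buffered RPMI 1640 (pH 7.0) with drug at multiples of the CLSI M27-A3 MIC. After 1 h at 35°C, cells washed and centrifuged three times at 1,400 x g for 10 min, then resuspended in warm drug-free RPMI. Shaken at 35°C and plated on SDA at 0–48 h; CFU counted after 48 h. Run twice per isolate; means.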

[8] = test system: Nakaseomyces glabratus; assay: Antifungal activity against Candida glabrata isolate 1 assessed as time period for bacterial growth inhibition at 4 times MIC after 1 hr drug exposure; assay type: functional; how it was run: as §4
[9] = test system: Pichia kudriavzevii; assay: Increase in susceptibility to calcofluor white in Candida krusei isolate ATCC 6258 assessed as cell wall damage at 4 times MIC after 1 hr relative to control; assay type: functional, organism-based
How it was run: (§7)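 Cells recovered 8 h after a 1-h drug exposure were grown to exponential phase in YPD with 1% glucose and adjusted to OD599 0.1. Undiluted and 10-fold serially diluted cultures were spotted onto YPD plates containing calcofluor white, then incubated at 30°C for 72 h. Growth compared with no-drug control cells; triplicate.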

[10] = test system: Pichia kudriavzevii; assay: Increase in susceptibility to calcofluor white in Candida krusei isolate ATCC 6258 assessed as cell wall damage at MIC after 1 hr relative to control; assay type: functional, organism-based
How it was run: (§8)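 Candida given a 1-h anidulafungin pulse in MOPS-buffered RPMI 1640 (pH 7.0) at 35°C, washed three times by centrifugation, and regrown drug-free. Cells collected 8 h later, grown in YPD with 1% glucose to exponential phase, and set to OD599 0.1. Undiluted culture and 10-fold dilutions (4 µl) spotted on YPD plates with calcofluor white, then 30°C for 72 h. Triplicate; compared with no-drug cells.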

[11] = test system: Candida albicans; assay: Fungicidal activity against Candida albicans isolate S assessed as log reduction in bacterial count at MIC after drug exposure for 1 hr followed by washout measured after 48 hrs in the absence of drug by PAFE study; assay type: functional; how it was run: as §6
[12] = test system: Candida parapsilosis; assay: Antifungal activity against Candida parapsilosis isolate A assessed as cell wall damage at MIC by Transmission electron microscopy; assay type: functional, organism-based
How it was run: (§9)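 Cells recovered 8 h after a 1-h drug exposure were grown on SDA for 24 h at 35°C. Colonies fixed at 4°C in 0.1 M cacodylate (pH 7.2) with 2% glutaraldehyde and 2% paraformaldehyde, ethanol-dehydrated and embedded in Lowicryl K4M. Thin sections examined by transmission EM.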

[13] = test system: Candida parapsilosis; assay: Increase in susceptibility to calcofluor white in Candida parapsilosis isolate 1 assessed as cell wall damage at 16 times MIC after 1 hr relative to control; assay type: functional, organism-based; how it was run: as §8
[14] = test system: Candida parapsilosis; assay: Antifungal activity against Candida parapsilosis isolate A assessed as cell wall damage at 4 times MIC by Transmission electron microscopy; assay type: functional, organism-based; how it was run: as §9
[15] = test system: Candida albicans; assay: Increase in susceptibility to SDS in Candida albicans isolate 1 assessed as cell wall damage at 4 times MIC after 1 hr relative to control; assay type: functional, organism-based; how it was run: as §2
[16] = test system: Candida parapsilosis; assay: Antifungal activity against Candida parapsilosis isolate A assessed as time period for bacterial growth inhibition at 4 times MIC after 1 hr drug exposure; assay type: functional; how it was run: as §4
[17] = test system: Candida parapsilosis; assay: Increase in susceptibility to SDS in Candida parapsilosis isolate 1 assessed as cell wall damage at 16 times MIC after 1 hr relative to control; assay type: functional, organism-based; how it was run: as §2
[18] = test system: Pichia kudriavzevii; assay: Fungicidal activity against Candida krusei isolate ATCC 6258 assessed as log reduction in bacterial count at 16 times MIC after 48 hrs by time-kill analysis; assay type: functional; settings: isolate ATCC 6258, 48 h; how it was run: as §1
[19] = test system: Candida parapsilosis; assay: Increase in susceptibility to SDS in Candida parapsilosis isolate 1 assessed as cell wall damage at MIC after 1 hr relative to control; assay type: functional, organism-based; how it was run: as §2
[20] = test system: Candida parapsilosis; assay: Antifungal activity against Candida parapsilosis isolate A by CLSI M27-A3 broth microdilution method; assay type: functional; settings: Lodderomyces parapsilosis; how it was run: as §3
[21] = test system: Candida parapsilosis; assay: Increase in susceptibility to calcofluor white in Candida parapsilosis isolate A assessed as cell wall damage at 16 times MIC after 1 hr relative to control; assay type: functional, organism-based; how it was run: as §8
[22] = test system: Meyerozyma guilliermondii; assay: Antifungal activity against Candida guilliermondii by NCCLS M27A broth microdilution method; assay type: functional
[23] = test system: Nakaseomyces glabratus; assay: Increase in susceptibility to calcofluor white in Candida glabrata isolate 1 assessed as cell wall damage at 16 times MIC after 1 hr relative to control; assay type: functional, organism-based; how it was run: as §7

Q: What does the source list for `CCCCCOc1ccc(-c2ccc(-c3ccc(C(=O)N[C@H]4C[C@@H](O)[C@@H](O)NC(=O)[C@@H]5[C@@H](O)[C@@H](C)CN5C(=O)[C@H]([C@@H](C)O)NC(=O)[C@H]([C@H](O)[C@@H](O)c5ccc(O)cc5)NC(=O)[C@@H]5C[C@@H](O)CN5C(=O)[C@H]([C@@H](C)O)NC4=O)cc3)cc2)cc1` [ANIDULAFUNGIN] ({pTerphenylCO(4''-OnC5H11)}-[Orn(4R-OH,5R-OH)]T[Hyp][hTyr(3S-OH,4S-OH)]T[Pro(3S-OH,4S-Me)]; lactam 1-C)?
A: log reduction [1]: 3.47 log CFU/ml; Activity [2]: Active; MIC [3]: 0.03 µg/mL (≈ 0.0263 µM); Time [4]: 8 h; log reduction [5]: 1.65 log CFU/ml; log reduction [6]: 3.11 log CFU/ml; log reduction [7]: 2.64; Time [8]: 8 h; Activity [9]: Active; Activity [10]: Active; log reduction [11]: 1.59 log CFU/ml; Activity [12]: Active; Activity [13]: Active; Activity [14]: Active; Activity [15]: Active; Time [16]: 8 h; Activity [17]: Active; log reduction [18]: 3.2 log CFU/ml; Activity [19]: Active; MIC [20]: 2 µg/mL (≈ 1.75 µM); Activity [21]: Active; MIC90 [22]: 2 µg/mL (≈ 1.75 µM); Activity [23]: Active
